Assay results from ChEMBL document CHEMBL5329156, “Discovery and development of novel substituted monohydrazides as potent antifungal agents” (RSC Med Chem, 2023).
Converted amounts (≈) assume the structure as drawn.

Tests used:
Candida albicans [1] = assay: Antifungal activity against Candida albicans ATCC 10231 assessed as fungal growth inhibition by double dilution method; type: functional
Method in brief: (§1)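 Broth microdilution after CLSI M27-A3/M38-A2 with minor changes. Single colony grown overnight in YPD at 35 °C, 200 rpm. Compound final range 0.06-31.3 µg/mL; incubated 48 h at 35 °C.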

Candida albicans [2] = assay: Antifungal activity against Candida albicans ATCC 64124 assessed as fungal growth inhibition by double dilution method; type: functional
Method in brief: (§2)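 Broth microdilution after CLSI M27-A3/M38-A2 with minor modifications. A single colony was grown overnight in YPD at 35 °C with shaking at 200 rpm. Cells were mixed 1:1 with compound (final 0.06-31.3 µg/mL, from DMSO stocks) and incubated 48 h at 35 °C.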

Candida albicans [3] = assay: Antifungal activity against itraconazole/fluconazole susceptible Candida albicans ATCC MYA-2876 assessed as fungal growth inhibition by double dilution method; type: functional; method in brief: as §2
Candida albicans [4] = assay: Antifungal activity against itraconazole/fluconazole resistant Candida albicans ATCC 90819 assessed as fungal growth inhibition by double dilution method; type: functional; method in brief: as §2
Candida albicans [5] = assay: Antifungal activity against itraconazole/fluconazole susceptible Candida albicans ATCC MYA-2310 assessed as fungal growth inhibition by double dilution method; type: functional; method in brief: as §2
Candida albicans [6] = assay: Antifungal activity against itraconazole/fluconazole resistant Candida albicans ATCC MYA-1237 assessed as fungal growth inhibition by double dilution method; type: functional; method in brief: as §2
Candida albicans [7] = assay: Antifungal activity against itraconazole/fluconazole resistant Candida albicans ATCC MYA-1003 assessed as fungal growth inhibition by double dilution method; type: functional; method in brief: as §2
Nakaseomyces glabratus [8] = assay: Antifungal activity against Candida glabrata ATCC 2001 assessed as fungal growth inhibition by double dilution method; type: functional; method in brief: as §1
Pichia kudriavzevii [9] = assay: Antifungal activity against Pichia kudriavzevii ATCC 6258 assessed as fungal growth inhibition by double dilution method; type: functional; method in brief: as §1
Nakaseomyces glabratus [10] = assay: Antifungal activity against Candida glabrata ATCC 22019 assessed as fungal growth inhibition by double dilution method; type: functional; method in brief: as §1
[Candida] auris [11] = Antifungal activity against Candida auris AR Bank # 0384 assessed as fungal growth inhibition by double dilution method; type: functional; details: Candidozyma auris; method in brief: as §1
[Candida] auris [12] = Antifungal activity against Candida auris AR Bank # 0390 assessed as fungal growth inhibition by double dilution method; type: functional; details: Candidozyma auris; method in brief: as §1
Cryptococcus neoformans = assay: Antifungal activity against Cryptococcus neoformans ATCC MYA-895 assessed as fungal growth inhibition by double dilution method; type: functional; method in brief: as §1
Aspergillus terreus = assay: Antifungal activity against Aspergillus terreus ATCC MYA-3633 assessed as fungal growth inhibition by double dilution method; type: functional
Aspergillus fumigatus [13] = assay: Antifungal activity against Aspergillus fumigatus NRRL 163 assessed as fungal growth inhibition by double dilution method; type: functional
Aspergillus flavus = assay: Antifungal activity against Aspergillus flavus ATCC MYA-3631 assessed as fungal growth inhibition by double dilution method; type: functional
Aspergillus nidulans = assay: Antifungal activity against Aspergillus nidulans ATCC 38163 assessed as fungal growth inhibition by double dilution method; type: functional
Aspergillus fumigatus [14] = assay: Antifungal activity against Aspergillus fumigatus NRRL 5109 assessed as fungal growth inhibition by double dilution method; type: functional
Aspergillus fumigatus [15] = assay: Antifungal activity against Aspergillus fumigatus NRRL 6113 assessed as fungal growth inhibition by double dilution method; type: functional
[Candida] auris [16] = Antifungal activity against Candida auris AR Bank # 381 assessed as fungal growth inhibition by double dilution method; type: functional; details: Candidozyma auris; method in brief: as §1
[Candida] auris [17] = Antifungal activity against Candida auris AR Bank # 382 assessed as fungal growth inhibition by double dilution method; type: functional; details: Candidozyma auris; method in brief: as §1
[Candida] auris [18] = Antifungal activity against Candida auris AR Bank # 383 assessed as fungal growth inhibition by double dilution method; type: functional; details: Candidozyma auris; method in brief: as §1
[Candida] auris [19] = Antifungal activity against Candida auris AR Bank # 384 assessed as fungal growth inhibition by double dilution method; type: functional; details: Candidozyma auris; method in brief: as §1
[Candida] auris [20] = Antifungal activity against Candida auris AR Bank # 385 assessed as fungal growth inhibition by double dilution method; type: functional; details: Candidozyma auris; method in brief: as §1
[Candida] auris [21] = Antifungal activity against Candida auris AR Bank # 386 assessed as fungal growth inhibition by double dilution method; type: functional; details: Candidozyma auris; method in brief: as §1
[Candida] auris [22] = Antifungal activity against Candida auris AR Bank # 387 assessed as fungal growth inhibition by double dilution method; type: functional; details: Candidozyma auris; method in brief: as §1
[Candida] auris [23] = Antifungal activity against Candida auris AR Bank # 388 assessed as fungal growth inhibition by double dilution method; type: functional; details: Candidozyma auris; method in brief: as §1
[Candida] auris [24] = Antifungal activity against Candida auris AR Bank # 389 assessed as fungal growth inhibition by double dilution method; type: functional; details: Candidozyma auris; method in brief: as §1
[Candida] auris [25] = Antifungal activity against Candida auris AR Bank # 390 assessed as fungal growth inhibition by double dilution method; type: functional; details: Candidozyma auris; method in brief: as §1
Candida duobushaemulonii [26] = assay: Antifungal activity against Candida duobushaemulonii AR Bank # 391 assessed as fungal growth inhibition by double dilution method; type: functional; details: Candidozyma duobushaemuli; method in brief: as §1
Candida duobushaemulonii [27] = assay: Antifungal activity against Candida duobushaemulonii AR Bank # 392 assessed as fungal growth inhibition by double dilution method; type: functional; details: Candidozyma duobushaemuli; method in brief: as §1
[Candida] haemuloni [28] = Antifungal activity against Candida haemulonii AR Bank # 393 assessed as fungal growth inhibition by double dilution method; type: functional; details: Candidozyma haemuli; method in brief: as §1
Candida duobushaemulonii [29] = assay: Antifungal activity against Candida duobushaemulonii AR Bank # 394 assessed as fungal growth inhibition by double dilution method; type: functional; details: Candidozyma duobushaemuli; method in brief: as §1
[Candida] haemuloni [30] = Antifungal activity against Candida haemulonii AR Bank # 395 assessed as fungal growth inhibition by double dilution method; type: functional; details: Candidozyma haemuli; method in brief: as §1
Kodamaea ohmeri = assay: Antifungal activity against Kodamaea ohmeri AR Bank # 396 assessed as fungal growth inhibition by double dilution method; type: functional; method in brief: as §1
Pichia kudriavzevii [31] = assay: Antifungal activity against Pichia kudriavzevii AR Bank # 397 assessed as fungal growth inhibition by double dilution method; type: functional; method in brief: as §1
Clavispora lusitaniae = assay: Antifungal activity against Clavispora lusitaniae AR Bank # 398 assessed as fungal growth inhibition by double dilution method; type: functional; method in brief: as §1
Saccharomyces cerevisiae [32] = assay: Antifungal activity against Saccharomyces cerevisiae AR Bank # 399 assessed as fungal growth inhibition by double dilution method; type: functional; method in brief: as §1
Saccharomyces cerevisiae [33] = assay: Antifungal activity against Saccharomyces cerevisiae AR Bank # 400 assessed as fungal growth inhibition by double dilution method; type: functional; method in brief: as §1
J774.A1 = assay: Cytotoxicity against J774A.1 cells assessed as reduction in cell viability at 31.3 microg/ml; type: toxicity, cell-based; details: mouse, dose 31.3 µg/ml
Method in brief: (§3)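 Cells in DMEM with 10% FBS and 1% Pen/Strep, seeded at 10,000 cells/well and held overnight at 37 °C, 5% CO2. Compounds added at final 31.3-0.12 µg/mL (0.05% DMSO vehicle) for 24 h. Resazurin then added for 6 h; fluorescence read at ex 560/em 590. Triton X-100 1% as positive control; values normalized to vehicle. Run in quadruplicate.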

HEK293 = assay: Cytotoxicity against human HEK-293 cells assessed as reduction in cell viability at 31.3 microg/ml; type: toxicity, cell-based; details: dose 31.3 µg/ml; method in brief: as §3

`C[C@@H]1[C@H](O)[C@@H](C)/C=C/C=C/C=C/C=C/C=C/C=C/C=C/[C@H](O[C@@H]2O[C@H](C)[C@@H](O)[C@H](N)[C@@H]2O)C[C@@H]2O[C@](O)(C[C@@H](O)C[C@@H](O)[C@H](O)CC[C@@H](O)C[C@@H](O)CC(=O)O[C@H]1C)C[C@H](O)[C@H]2C(=O)O` [AMPHOTERICIN B] gave an MIC (Candida albicans [1]) of 1.95 µg/mL (≈ 2.11 µM), an MIC (Candida albicans [2]) of 1.95 µg/mL (≈ 2.11 µM) and an MIC (Candida albicans [3]) of 1.95 µg/mL (≈ 2.11 µM). It also gave an MIC (Candida albicans [4]) of 0.98 µg/mL (≈ 1.06 µM), an MIC (Candida albicans [5]) of 0.98 µg/mL (≈ 1.06 µM) and an MIC (Candida albicans [6]) of 1.95 µg/mL (≈ 2.11 µM). For the same molecule, the MIC (Candida albicans [7]) was 0.98 µg/mL (≈ 1.06 µM), the MIC (Nakaseomyces glabratus [8]) was 0.98 µg/mL (≈ 1.06 µM) and the MIC (Pichia kudriavzevii [9]) was 0.98 µg/mL (≈ 1.06 µM). For the same molecule, the MIC (Nakaseomyces glabratus [10]) was 0.98 µg/mL (≈ 1.06 µM), the MIC ([Candida] auris [11]) was 1.95 µg/mL (≈ 2.11 µM) and the MIC ([Candida] auris [12]) was 1.95 µg/mL (≈ 2.11 µM). It also gave an MIC (Cryptococcus neoformans) of 7.8 µg/mL (≈ 8.44 µM), an MIC (Aspergillus terreus) of 3.9 µg/mL (≈ 4.22 µM) and an MIC (Aspergillus fumigatus [13]) of 0.98 µg/mL (≈ 1.06 µM). It also gave an MIC (Aspergillus flavus) of 31.3 µg/mL (≈ 33.9 µM), an MIC (Aspergillus nidulans) of 15.6 µg/mL (≈ 16.9 µM) and an MIC (Aspergillus fumigatus [14]) of 0.98 µg/mL (≈ 1.06 µM). For the same molecule, the MIC (Aspergillus fumigatus [15]) was 1.95 µg/mL (≈ 2.11 µM), the MIC ([Candida] auris [16]) was 0.98 µg/mL (≈ 1.06 µM) and the MIC ([Candida] auris [17]) was 0.98 µg/mL (≈ 1.06 µM). For the same molecule, the MIC ([Candida] auris [18]) was 1.95 µg/mL (≈ 2.11 µM), the MIC ([Candida] auris [19]) was 1.95 µg/mL (≈ 2.11 µM) and the MIC ([Candida] auris [20]) was 1.95 µg/mL (≈ 2.11 µM). The MIC ([Candida] auris [21]) was 0.98 µg/mL (≈ 1.06 µM), the MIC ([Candida] auris [22]) was 0.98 µg/mL (≈ 1.06 µM) and the MIC ([Candida] auris [23]) was 1.95 µg/mL (≈ 2.11 µM). The MIC ([Candida] auris [24]) was 1.95 µg/mL (≈ 2.11 µM), the MIC ([Candida] auris [25]) was 1.95 µg/mL (≈ 2.11 µM) and the MIC (Candida duobushaemulonii [26]) was 7.8 µg/mL (≈ 8.44 µM). The MIC (Candida duobushaemulonii [27]) was 7.8 µg/mL (≈ 8.44 µM), the MIC ([Candida] haemuloni [28]) was 15.6 µg/mL (≈ 16.9 µM) and the MIC (Candida duobushaemulonii [29]) was 0.98 µg/mL (≈ 1.06 µM). The MIC ([Candida] haemuloni [30]) was 3.9 µg/mL (≈ 4.22 µM), the MIC (Kodamaea ohmeri) was 1.95 µg/mL (≈ 2.11 µM) and the MIC (Pichia kudriavzevii [31]) was 0.49 µg/mL (≈ 0.53 µM). For the same molecule, the MIC (Clavispora lusitaniae) was 3.9 µg/mL (≈ 4.22 µM), the MIC (Saccharomyces cerevisiae [32]) was 15.6 µg/mL (≈ 16.9 µM) and the MIC (Saccharomyces cerevisiae [33]) was 1.95 µg/mL (≈ 2.11 µM). For the same molecule, the Activity (J774.A1) was “Non-Toxic” and the Activity (HEK293) was “Non-Toxic”.
